Shown are actives, neighbours in structure and some others; about 1.8% of the full set was active somewhere.
HTRA1 inh: HTRA1 serine protease inhibitors, primary screen, biochemical, fluorescence polarization, HTS. Q92743. recombinant HTRA1, FP-rhodamine activity-based probe. inhibition, % at 5.96 µM. 340,000 tested, 0.5% active. AID 504803, 2011; in the data active means inhibition above about 36%;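 further: 0% = enzyme with DMSO and 100% = wells lacking enzyme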
ABHD4 inh: ABHD4 inhibitors, primary screen, biochemical, fluorescence polarization, mouse. purified mABHD4, FP-Rh probe fluorescence polarization. inhibition, % at 8.92 µM. 370,000 tested, 0.54% active. (Lyso)-N-acylphosphatidylethanolamine lipase (Mus musculus), Q8VD66;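 active means inhibition exceeding the mean over every tested compound plus 3 SD, cut at about 30% in these data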;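 further: 0% = plate median of compound wells and 100% = S159A mutant with DMSO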
Target sequence (Q8VD66 whole entry, looked up): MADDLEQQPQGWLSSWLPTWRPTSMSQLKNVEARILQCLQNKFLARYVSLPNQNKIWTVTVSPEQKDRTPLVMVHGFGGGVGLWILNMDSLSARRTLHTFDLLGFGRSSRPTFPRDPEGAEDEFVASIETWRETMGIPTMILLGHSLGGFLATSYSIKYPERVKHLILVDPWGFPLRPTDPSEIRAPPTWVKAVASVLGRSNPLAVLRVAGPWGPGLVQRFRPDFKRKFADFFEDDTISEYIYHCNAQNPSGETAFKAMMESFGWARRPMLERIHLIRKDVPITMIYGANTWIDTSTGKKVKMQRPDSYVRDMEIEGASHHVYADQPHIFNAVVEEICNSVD
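Test system: mABHD4 protein; Read-out basis: % inhibition; Incubation: 45 min + 60 min at 25 °C; Repeats: single replicate; Technique: fluorescence polarization with parallel and perpendicular emission, 525/598 nm; Compound: 8.92 µM, single dose; Benchmarks: full inhibition S159A mutant plus DMSO, zero as sample-well median.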
SIAE inh: human SIAE inhibitors, primary screen, biochemical, fluorescence polarization, FP-Rh probe, 1536-well HTS | 370,000 tested, 0.69% active | AID 1053197, 2014 | inhibition, % at 9.66 µM | SIAE FP-Rh probe binding;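 active means inhibition above a cutoff: mean of compounds within the control limits plus 3 SD of those, cut at about 17% in these data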;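 further: 0% = plate median of compound wells and 100% = probe without SIAE protein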
ARNT TACC3 PPI: disruptors of ARNT/TACC3 protein interaction, primary screen, biochemical, AlphaScreen, single concentration; 390,000 tested, 0.66% active; Transforming acidic coiled-coil-containing protein 3 (Homo sapiens), Q9Y6A5; inhibition, % at 9.99 µM; AlphaScreen His-ARNT PAS-B/GST-TACC3 binding, luminescence; TACC3 fragment carries E629A point mutation; AID 623870, 2012;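 active means mean inhibition of replicates at least 50% and at least half of replicates each reaching 50%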;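 further: 0% = complete ARNT plus TACC3 wells and 100% = ARNT alone without TACC3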
TCR CD3 inh: inhibitors of human TCR-CD3 interaction, primary screen, biochemical, fluorescence, TAMRA-labeled TCR probe | inhibition, % at 9.4 µM | T-cell receptor (TCR) | AID 651800, 2012 | 360,000 tested, 0.37% active;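 further: recombinant mutant TCR 2C K166C tagged with TAMRA read by polarization; 0% = receptor in buffer alone and 100% = receptor with positive control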
BSA probe FL: compounds interfering with TAMRA-BSA probe, counter-screen for TCR-CD3 interaction inhibitor project, biochemical, fluorescence, TAMRA-labeled BSA; inhibition, % at 9.4 µM; AID 652035, 2013; 1,200 tested, 10% active; shares compounds with TCR CD3 inh; TAMRA-labeled BSA probe fluorescence counterscreen; in the data active means inhibition above about 23%;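 further: 0% = buffer low control and 100% = reference high control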
TCR-CD3 inh conf: TCR-CD3 interaction inhibitors, retest, confirmation, biochemical, fluorescence, TAMRA-labeled TCR probe; TAMRA-labeled TCR probe fluorescence binding assay; 1,200 tested, 48% active; AID 652036, 2013; inhibition, % at 9.4 µM; shares compounds with TCR CD3 inh
Active calls of the source: *; / = not tested or not shown. Unless noted, no stated cut-off is given here; in the data, active means inhibition above about 19%; inactive means the rest.

SMILES | HTRA1 inh | ABHD4 inh | SIAE inh | ARNT TACC3 PPI | TCR CD3 inh | BSA probe FL | TCR-CD3 inh conf
C[C@@H]1CCCCO[C@H](CN(C)C(=O)CCC(F)(F)F)[C@@H](C)CN([C@H](C)CO)C(=O)c2cc(NS(=O)(=O)c3ccc(F)cc3)ccc2O1 | / | / | / | 18 | / | / | /
CCN(CC)S(=O)(=O)c1ccc(NC(=O)C2c3ccccc3Oc3ccccc32)cc1 | -77 | -39 | -99 | -6 | 45* | 0 | 2
Cn1c(=O)n(C)c2cc(/C=N/N=C3/NC(=O)C(CC(=O)O)S3)ccc21 (configuration not stated) | -2 | 4 | -2 | 22 | 41* | 2 | 22*
CC1=NN(C(=O)c2ccccc2F)C(O)(c2ccc(Cl)cc2)C1 (configuration not stated) | 22 | 0 | -4 | 6 | 23* | -9 | 18
COCC(=O)Nc1ccc2c(c1)C(=O)N(C)[C@@H]1CC[C@H](CC(=O)NCC(F)(F)F)O[C@H]1CO2 | / | / | / | -1 | / | / | /
CN(C)c1ccc(C(CNS(=O)(=O)c2ccc(F)cc2)c2c[nH]c3ccccc23)cc1 (configuration not stated) | 5 | -9 | 6 | 1 | 0 | / | /
CC1CCN(S(=O)(=O)c2ccc(NC(=O)Cn3nnc(-c4ccccc4F)n3)cc2)CC1 | -38 | -7 | -52 | -3 | 20* | 9 | 24*
O=C(N/N=C/c1cc([N+](=O)[O-])ccc1O)c1c[nH]c2ccccc12 | 5 | 2 | 7 | 4 | 21* | -6 | 14
O=C(C[C@H]1CC[C@@H]2[C@H](COC[C@@H](O)CN2Cc2ccccc2F)O1)N1CCc2ccccc2C1 | / | / | / | 0 | / | / | /
CCCn1c(=O)c(C(=O)Nc2ncccc2O)c(O)c2ccccc21 | 6 | 3 | -2 | 3 | 22* | -9 | 21*
COc1ccc(O)c(/C=N/NC(=O)c2c(C)nnn2-c2nonc2N)c1 | 4 | 5 | 4 | -5 | 25* | -5 | 10
C[C@H](CO)N1C[C@H](C)[C@@H](CN(C)Cc2ccccc2)Oc2ccc(NS(=O)(=O)c3ccc(Cl)cc3)cc2C1=O | / | / | / | 4 | / | / | /
Nc1nnc(CC(=O)N/N=C\c2cc([N+](=O)[O-])ccc2O)s1 | 4 | 24 | 1 | 65* | 36* | -6 | 25*
c1ccc(CNc2nc(NCC3CC3)nc3cc(-c4ccccc4)sc23)cc1 | / | 11 | 10 | / | -7 | / | /
CCN(CC)c1ccc(/C=c2\sc3nc4ccccc4n3c2=O)c(O)c1 | -9 | 25 | 4 | -82 | 28* | 28* | 21*
C[C@H](CO)N1C[C@H](C)[C@H](CN(C)C)Oc2cc(-c3ccc(C#N)cc3)ccc2S1(=O)=O | / | / | / | 26 | / | / | /
CCOc1ccc(Br)cc1S(=O)(=O)Nc1ccc(C(=O)OCC(=O)Nc2ccc(C#N)cc2)cc1 | -64 | -16 | -12 | -2 | 33* | 26* | 34*
CCC(=O)Nc1ccc2c(c1)C(=O)N(C)[C@@H]1CC[C@@H](CC(=O)Nc3cccc(OC)c3)O[C@H]1CO2 | / | / | / | -6 | / | / | /
Cc1ccc(S(=O)(=O)N2CCC(C(=O)NNC(=O)c3ccccc3O)CC2)cc1 | 20 | 6 | -2 | -3 | 52* | -5 | 36*
CCC(=O)Nc1ccc(/C(C)=N/NC(=O)c2c(-c3ccccc3Cl)noc2C)cc1 | 2 | 8 | 5 | -1 | 21* | -1 | 1
C[C@H](CO)N1C[C@H](C)[C@@H](CN(C)S(=O)(=O)c2cccs2)Oc2ccc(NC(=O)Nc3ccc(C(F)(F)F)cc3)cc2C1=O | -123 | -111 | -210 | 0 | 28* | 8 | 19*
C[C@H](CO)N1C[C@H](C)[C@@H](CN(C)Cc2ccncc2)Oc2cc(C3=CCCC3)ccc2S1(=O)=O | / | / | / | -2 | / | / | /
COc1ccccc1CNC(=O)C[C@@H]1CC[C@H](NC(C)=O)[C@H](CO)O1 | / | / | / | 0 | / | / | /
CC(=O)N1[C@H](CO)[C@H](c2ccccc2)[C@@H]1CN(C(=O)c1ccccc1)C(C)C | / | / | / | -1 | / | / | /
CCOC(=O)COc1cc(-n2c(=S)[nH]c3cc(OC)c(OC)cc3c2=O)c(Cl)cc1Cl | 2 | 7 | -2 | 6 | -5 | / | /
SMILES | HTRA1 inh | ABHD4 inh | SIAE inh | ARNT TACC3 PPI | TCR CD3 inh | BSA probe FL | TCR-CD3 inh conf
Nc1cc(=O)[nH]c(SCC(=O)NNC(=O)c2ccccc2)n1 | 1 | -1 | -5 | 6 | 22* | -1 | 5
O=C(N/N=C/c1cc([N+](=O)[O-])ccc1O)C12CC3CC(CC(C3)C1)C2 | 2 | 6 | 1 | -3 | 1 | / | /
COc1ccc(S(=O)(=O)N(C)C[C@@H]2Oc3ccc(NS(=O)(=O)c4ccc(Cl)cc4)cc3C(=O)N([C@@H](C)CO)C[C@@H]2C)cc1 | / | / | / | -2 | / | / | /
CC(=O)c1ccc(S(=O)(=O)Nc2cccc(-n3cnnn3)c2)cc1 | -5 | -12 | 1 | / | 20* | 4 | 12
O=C(NCCCn1ccnc1)C(=O)NCC1OCCN1S(=O)(=O)c1ccc(Br)cc1 (configuration not stated) | 7 | -7 | 1 | 1 | -5 | / | /
Cc1nn2c(-c3cccc(NC(=O)c4ccco4)c3)nnc2c2ccccc12 | -33 | -20 | -41 | 38 | 20* | 0 | 9
COc1cc2ccccc2cc1C(=O)NNC(=O)c1ccccc1O | 27 | 10 | 0 | -5 | 34* | -6 | 25*
COC(=O)C[C@@H]1C[C@H]2c3cc(NC(=O)Nc4ccc(C(F)(F)F)cc4)ccc3O[C@H]2[C@H](CO)O1 | / | / | / | 6 | / | / | /
COCCn1c(N)c(N(Cc2ccccc2)C(=O)COc2ccc(F)cc2Cl)c(=O)[nH]c1=O | 5 | 4 | 9 | -7 | 3 | / | /
Cc1noc(C)c1S(=O)(=O)N(C)C[C@@H]1OCCCC[C@@H](C)Oc2ccc(NC(=O)NC(C)C)cc2C(=O)N([C@H](C)CO)C[C@@H]1C | / | / | / | -2 | / | / | /
O=C(NNC(=O)c1cc2ccccc2cc1O)Nc1ccc(Br)cc1 | 10 | 6 | 16 | -1 | 23* | -11 | 22*
CCC(=O)N(Cc1cc2c(C)ccc(C)c2[nH]c1=O)C1CCCCC1 | -1 | 5 | 3 | 1 | 29* | -2 | 0
CNC[C@@H]1Oc2ccc(NC(=O)Nc3cccc4ccccc34)cc2CC(=O)N([C@H](C)CO)C[C@H]1C | / | / | / | 2 | / | / | /

Compound activity: PubChem BioAssay, several laboratories
